Test results taken from the RNAGym collection of RNA variant scans (doi:10.1126/science.aae0568).
Variants at the floor of the assay were thinned out.

B1: tRNA (parent)
chain: GUUCCGUUGGCGUAAUGGUAACGCGUCUCCCUCCUAAGGAGAAGACUGCGGGUUCGAGUCCCGUACGGAACG

Variants of: B1
Test: yeast fitness relative to wild type (ratio to wild type); higher = fitter; tRNA-Arg(CCU), competitive growth, 37 C, YPD
How it was run: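 A pool of Saccharomyces cerevisiae strains, each with a tRNA-Arg(CCU) gene variant at the native genomic locus, was competed in YPD at 37°C for 24 hours across six parallel replicates. The variants had been chemically synthesised at a 3% per-site mutation rate over 69 sites, and gene amplicons before and after competition were read by 100-nucleotide paired-end sequencing. Darwinian fitness relative to wild type rested on changes in genotype frequencies. Genotypes required ≥ 100 starting reads, and estimates < 0.5 were set to 0.5.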
Work on GUUCCGUUGGCGUAAUGGUAACGCGUCUCCUUCCUAAGGAGAAGAAUGCGGGUUCGUGUUCCGUACGGAACG [C31U C46A A57U C60U] yielded a yeast fitness of at most 0.5.
In the case of GUGCCGUUGGCGCUAUGGUAACGCGUCUCCCUCCUAAGGAGAAGACUGCGGGUUCGAGUCGUGUACGGAACG [U3G U13C A14U C61G C62U], the yeast fitness is reported as at most 0.5.
With GUUCCGUUGGCGUAAUGGUAUCGUGUCUCCCUCCUAUGGAGAAGACUGCGUGUUCGAGUCCCGUACGGAACG [A21U C24U A37U G51U] the yeast fitness was at most 0.5.
GUUCCGUUGGCGUAAUGGUAAUGCGUCUCCCUCCUCAGGAGAAGACUGCGGGUUCGAGUCCCGUACGGCACG [C22U A36C A69C] showed a yeast fitness of at most 0.5.
Variant GUUCCGUUGGCGUAAUGGUAACGCGUCUCCUUCUUAAAGAGAACACUGCGGGUUCGAGUCCCGUACGGAACG [C31U C34U G38A G44C] has a yeast fitness of at most 0.5.
For GUUCCGUUGGCGAAAUGGUAGCGCGUCUCCCUCCUAAGGAGAAGACUGCGGGUUCGAGUCCCGUACGGAACG [U13A A21G], the yeast fitness was 1.04.
With GUUCCGUUGGCGUAAUGGUAACGCGUCUCCUUCCUAAGGAGAAGACUGCGGGCUCGAGUCCUGUACGGAACG [C31U U53C C62U] the yeast fitness was at most 0.5.
Work on GUUCCGUUGGCGUAAUGGUAAAGCGUCUUCCUCCUAAGGAGAAGACUGCGGGUUUGAGUCCCGUACGGAACG [C22A C29U C55U] yielded a yeast fitness of 0.579.
Work on GUUCAGUUGGCGAAAUGGUAACGCGUCUCCCUCCAAAGGAGAAGACUGCGGGUUCGAGCCCCGUACGGAACG [C5A U13A U35A U59C] yielded a yeast fitness of 0.661.
Work on GUUCCGUUGGCGUAAAGCUAACGCGUCUCCUUCCUAAGGAGAAGACUGCGCGUUCGAGUCCCGUACGGAACG [U16A G18C C31U G51C] yielded a yeast fitness of at most 0.5.
In the case of GUUCCGUUGGCGUAAUGGUAACGCGUCUCCCUCGUAAGGAGAAGACUGCGGGUUCGAGUCCCGUACAGAACG [C34G G67A], the yeast fitness is reported as 0.596.
Work on GUUCCGUAGGGGUAAUGGUAACGCGUCUCCCUCGUAAGGAGAAGACUGCGGGUUCGAGUGCCGUUCGGAACG [U8A C11G C34G C60G A65U] yielded a yeast fitness of at most 0.5.
Variant GUUCCGUUGGCGGAAUGGUAACGCGUCUCCCUCCUAAGGACAAGACUGCGGGUUCGAGUCCCGUACGGAACG [U13G G41C] has a yeast fitness of 0.782.
In the case of GUUCCGUUAGCGUAAUGGUAACGCGUCUCCCUCCUAAGGAGAAGACUGCGGGUUCGAGUCUCGUACGGAACG [G9A C61U], the yeast fitness is reported as 0.949.
Work on GUUCCGUUGGCGUAAUGGUAACCCGUCUCCCUUCUAAGGAGAAGACUGCGGGUUCGUGUCCCGUACAGAACG [G23C C33U A57U G67A] yielded a yeast fitness of 0.512.
GUUCCGUUGGCCUAAUGGUAACGCGUCUCCCUCCUAAGGAGAAGACUGCGGGUUCGAGUCCCGUAAGGAACG [G12C C66A] gave a yeast fitness of 0.676.
GUUCCGUUGGCGGAAUGGCAACGCGUCUCCCUCCUAAGGAGAAGACUGCGGGUUCGAGUCUCGUACGGAACG [U13G U19C C61U] showed a yeast fitness of at most 0.5.
GUUCCGUUGGCGUAAUGGGAACGGGUCUCCCUCCUAAGGAGAAGACUGCGGGUUCGAGUCCCGUACGGAACG [U19G C24G] gave a yeast fitness of 0.553.
In the case of GUUUCGUUGGCGUAAUGGUAACGCGUCUCCCACCUAAGGAGAAGACUGCGGGUUCGAGUCCCGUACGGAACG [C4U U32A], the yeast fitness is reported as 0.712.
In the case of GUUCCGUUGGUGUAAUGGCAACACAUCUCCCUCCUAAGGAGAAGACUGCGGGUUUGAGUCCCGUACGGAACG [C11U U19C G23A G25A C55U], the yeast fitness is reported as 0.537.
GAUCCACUGGCGUACUGGUAACGCGUCUGCCUUCUAAGGAGAAGACUGCGGGUUCGAGUCCCGUACGUAACG [U2A G6A U7C A15C C29G C33U G68U] showed a yeast fitness of at most 0.5.
In the case of GUUCCGUUGGCGUAAUGGUAAGGCGUCUCCGUCCUAAGGAGAAGACUGUGGGUUCGAGUCCCGUACGGAACG [C22G C31G C49U], the yeast fitness is reported as 0.605.
For GUUCAGUUGGCGUAAUGGUAACGCGUCUCCCUGUUAAGGAGAAGACUGCGGGUUCGAGUCCCGUACGGAACG [C5A C33G C34U], the yeast fitness was at most 0.5.
GUUCCGUUGGCGUAGUGGUAACGCGUCUCCCUCCUAAGGAGAAGACUGCGGGUUCGAAUCCUGUACGGCACG [A15G G58A C62U A69C] showed a yeast fitness of 0.685.
GUUCCGUUGGCGUAAUGGUAACGCGUCUCCCUCCUAAGGAGAAGACUGCGGGUUCGAGUCCCAUACGGGACG [G63A A69G] showed a yeast fitness of 0.878.
Work on GUUCCGUUGGCGUAAUGGUCACGCGUCUCCCUUCUAGGGAGAAGUCUACGGGUUCCAGUCCCGUACGGAACG [A20C C33U A37G A45U G48A G56C] yielded a yeast fitness of at most 0.5.
In the case of GUUCCGUUGGCGUAAUGGUAACGCGUCUCCCUCCUAAGGAAGAGACUGCGGGUUCGAGUCCCGUACGGAUCG [G41A A42G A70U], the yeast fitness is reported as at most 0.5.
GUUACGUUAGCGGAAUGGUAAUGCGUCUCCCUCCUAAGGAGAAGACUGCGGGUUCGAGUCACGUACGGACCG [C4A G9A U13G C22U C61A A70C] gave a yeast fitness of at most 0.5.
GUUCCGUUGGCGUAAUGGGAACGCGUCUCCCUCCUAAGGAGAAGACCGCGGGUUCGAGUCCCGGACGGAACG [U19G U47C U64G] showed a yeast fitness of 0.536.
For GUUCCGUUGGCGUAAUGGUAAGGGGUCUCCCUCCUAAGGAGAAGACUGCGGGUUGGAGUCCCGUACGGAACG [C22G C24G C55G], the yeast fitness was at most 0.5.
Work on GUUCCGUUAGCGUAAUGGGAACGCGUCUCCCUCCUAAGGAGAAGACUGCGGGUUCGAGCCCGGUUCGGAACG [G9A U19G U59C C62G A65U] yielded a yeast fitness of at most 0.5.
With GUUACGUUGGGGUAAUGGUAACGCGUCUCCCUCUUAAGGAGAAGACUGCGGGUUCGAGUCCCGUACGGAACG [C4A C11G C34U] the yeast fitness was at most 0.5.
Work on GUUCCGUUGGCGUAAUGGUAACGCGUCUCCCUCCUAAGGAGAAGACUGCGGGUUCGAAUCCUGUACGGCACG [G58A C62U A69C] yielded a yeast fitness of 1.1.
GUUCCGUAGCCGUAAUGGUAACGCGUCUACCUCCUAAGGUGAAGACUGCGGGUUGGAGUCCCGUACGGAACG [U8A G10C C29A A40U C55G] showed a yeast fitness of 0.533.
For GUUCCGUUGGCGUAAUGGUAGCGCGUCUCCCUCCUAAGGAGAAGAUUGCGGGUUCCAGUCCCGUACGGUACG [A21G C46U G56C A69U], the yeast fitness was at most 0.5.
GUUCCGUAGGCGUAAUGGUAACGCGUCUCUCUCCUAAGGAGAAGACUGCGGGUUCGAGUCCCGUACGGAACG [U8A C30U] showed a yeast fitness of 0.665.
In the case of GUUCCGUUGACGUAUUGGUAACGCGUCUCCCUCCUAAGGAGAAGACUGCGAGUUCGAGUCCCGUUCGGAACG [G10A A15U G51A A65U], the yeast fitness is reported as 0.603.
Work on GUUCCGUUGGCGUAAUAGUAACGCGUCUCUCUCCUAAGGUGAAGACUGCGGGUUCGUGUCCCGUACGGAACG [G17A C30U A40U A57U] yielded a yeast fitness of at most 0.5.
